Results: ChEMBL document CHEMBL1158469 (J Med Chem, 2009)
Calls of active or inactive are those of the source. No cut-off for these calls is given here.

Columns and labels:
[1] = Induction of apoptosis in human RS11846 cells after 1 to 2 days by FITC-annexin V and propidium iodide assay; assay type: functional, cell-based
[2] = molecular target: Bcl-2-like protein 1 (Homo sapiens) (UniProt Q07817); test: Inhibition of Bcl-xL at 200 uM by 1D 1H NMR binding assay
[3] = (§1) Induction of apoptosis in human BP3 cells after 1 to 2 days by FITC-annexin V and propidium iodide assay; assay type: functional, cell-based
NCI-H460 = test: Cytotoxicity against human H460 cells assessed as cell viability after 72 hrs by ATP-LITE assay; assay type: functional, cell-based; details: NCI-H460, 72 h
In short: (§2)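 ATP-LITE viability readout. Seeded 24 h before dosing (H460, H1299 at 2000 cells/well; PC3 at 3000 cells/well) in 12F2 or RPMI1640 with 5 mM L-glutamine, 5% FBS and pen/strep. Fresh 5% medium added, then compounds in 0.1% DMSO final. Viability read after 72 h treatment and normalized to DMSO-treated cells.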

[4] = Cytotoxicity against human H1299 cells assessed as cell viability after 72 hrs by ATP-LITE assay; assay type: functional, cell-based; details: NCI-H1299, 72 h; in short: as §2
BP3 [5] = test: as §1; assay type: functional, cell-based
[6] = Cytotoxicity against human PC3-ML cells assessed as cell viability after 72 hrs by ATP-LITE assay; assay type: functional, cell-based; in short: as §2
[7] = Chemical stability after 60 days at room temperature by HPLC/LC-MS analysis; assay type: physicochemical; details: 1440 h
In short: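 Solid compounds stored in air at room temperature for 60 days. Stability followed by HPLC combined with LC-MS.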

[8] = Membrane permeability assessed as drug permeation at 100 uM at pH 7.2 after 8 hrs by PAMPA; assay type: ADME; details: pH 7.2, 8 h
Mus musculus [9] = test: Reduction of spleen weight in human Bcl2 expressing B6 transgenic mouse at 72 umol/kg, ip administered as single dose after 24 hrs; assay type: functional; set-up: scale not given: the % may be the effect or the level left
In short: (§3)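 Age- and sex-matched B6Bcl2 transgenic mice (human BCL-2/IgH minigene, B cells accumulating in spleen), free of aggressive lymphoma. Single ip injection at 72 μmol/kg in 500 μL ethanol:Cremophor EL:saline 10:10:80; controls got vehicle alone. Killed with Avertin after 24 h and spleen weighed. Shrinkage expressed as percentage of maximum spleen-weight reduction.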

[10] = Cytotoxicity against wild type mouse fibroblast assessed as induction of cell death at 10 uM by FITC-annexin V and propidium iodide assay; assay type: cell-based
In short: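 Wild-type MEFs seeded at half a million per well in DMEM with 10% FCS. Next day compound added at 0, 2.5, 5.0, 7.5 or 10 μM. On the following day, floating and trypsinized adherent cells were pooled and stained with Annexin V-FITC and PI in binding buffer. Analyzed by flow cytometry, with double-negative cells counted as viable.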

[11] = Stability in rat liver microsome at 4 uM after 1 hr; assay type: ADME; details: liver microsomes, read-out: Stability
In short: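 Compound incubated for 1 h in rat microsomal preparations; percentage of parent remaining was reported.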

Mus musculus [12] = test: Toxicity in human Bcl2 expressing B6 transgenic mouse administered as single dose at 72 umol/kg, ip after 24 hrs; assay type: organism-based; details: in vivo
[13] = Stability in rat plasma after 1 hr at 37.5 degC; assay type: ADME, cell-free; details: read-out: Stability
In short: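 Compound incubated in rat plasma for 1 h; percentage of parent remaining was reported.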

Mus musculus [14] = test: Toxicity in human Bcl2 expressing B6 transgenic mouse at 120 umol/kg, ip administered as single dose after 24 hrs; assay type: organism-based; details: in vivo
Mus musculus [15] = test: Induction of spleen weight shrinkage in human Bcl2 expressing B6 transgenic mouse at 72 umol/kg, ip administered as single dose after 24 hrs; assay type: functional; in short: as §3
BP3 [16] = test: Cytotoxicity against human BP3 cells expressing Bfl1/Mcl1 by FITC-annexin V and propidium iodide assay; assay type: functional, cell-based

Chain of Bcl-2-like protein 1 (Homo sapiens) (Q07817 whole entry): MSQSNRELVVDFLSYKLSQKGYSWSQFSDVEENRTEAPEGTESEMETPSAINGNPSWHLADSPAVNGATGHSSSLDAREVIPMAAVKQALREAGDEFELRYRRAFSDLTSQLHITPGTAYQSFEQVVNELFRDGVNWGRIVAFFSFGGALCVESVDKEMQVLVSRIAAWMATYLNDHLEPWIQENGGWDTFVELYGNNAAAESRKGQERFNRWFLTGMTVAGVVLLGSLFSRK

SMILES	EC50 [1]	Activity [2]	EC50 [3]	EC50 (NCI-H460)	EC50 [4]	EC50 [6]	further results
Cc1cc2c(C(=O)NCCc3ccc(Cl)cc3)c(O)c(O)cc2c(O)c1-c1c(C)cc2c(C(=O)NCCc3ccc(Cl)cc3)c(O)c(O)cc2c1O	5.1 µM	Active	0.7 µM	1.3 µM			
Cc1cc(C)c(CNC(=O)c2c(O)c(O)cc3c(O)c(-c4c(C)cc5c(C(=O)NCc6c(C)cc(C)cc6C)c(O)c(O)cc5c4O)c(C)cc23)c(C)c1		Active					
Cc1cc2c(C(=O)O)c(O)c(O)cc2c(O)c1-c1c(C)cc2c(C(=O)O)c(O)c(O)cc2c1O	> 30 µM	inactive	> 30 µM	> 30 µM	> 30 µM	> 30 µM	Activity (BP3 [5]): Dose-dependent effect
Cc1cc2c(C(=O)NCCc3cccc(Cl)c3)c(O)c(O)cc2c(O)c1-c1c(C)cc2c(C(=O)NCCc3cccc(Cl)c3)c(O)c(O)cc2c1O	4.6 µM	Active	0.41 µM	0.99 µM	7.8 µM	3.2 µM	Stability [7]: Stable; logPe [8]: -7.71 log cm/s; Activity (Mus musculus [9]): 40%; Activity [10]: 80%; remaining at 1 h, 4 µM [11]: 90%; Activity (Mus musculus [12]): Toxic
Cc1cc2c(C(=O)NC3Cc4ccccc4C3)c(O)c(O)cc2c(O)c1-c1c(C)cc2c(C(=O)NC3Cc4ccccc4C3)c(O)c(O)cc2c1O	4.1 µM	Active	1.1 µM	0.94 µM	7.1 µM	3 µM	
Cc1cc2c(CCc3ccccc3)c(O)c(O)cc2c(O)c1-c1c(C)cc2c(CCc3ccccc3)c(O)c(O)cc2c1O	9.8 µM	Active	4.14 µM	0.92 µM	0.58 µM	2.4 µM	Stability [7]: Stable; logPe [8]: -6.61 log cm/s; remaining at 1 h [13]: 80%; remaining at 1 h, 4 µM [11]: 89%; Activity (Mus musculus [12]): Non-toxic; Activity (Mus musculus [14]): Non-toxic
CCc1ccc(CCNC(=O)c2c(O)c(O)cc3c(O)c(-c4c(C)cc5c(C(=O)NCCc6ccc(CC)cc6)c(O)c(O)cc5c4O)c(C)cc23)cc1	3 µM		0.2 µM	0.4 µM	0.36 µM	1.7 µM	Stability [7]: Stable; logPe [8]: -8.15 log cm/s; Activity (Mus musculus [15]): 85%; remaining at 1 h [13]: 94%; Activity [10]: 80%; remaining at 1 h, 4 µM [11]: 87%; Activity (Mus musculus [12]): Toxic
Cc1cc2c(C(=O)NC(C)c3ccc(Cl)cc3)c(O)c(O)cc2c(O)c1-c1c(C)cc2c(C(=O)NC(C)c3ccc(Cl)cc3)c(O)c(O)cc2c1O (centres undefined)	5.5 µM	Active	1.5 µM	0.5 µM	3.2 µM	5 µM	Stability [7]: Stable; logPe [8]: -7.92 log cm/s; Activity (Mus musculus [15]): 85%; Activity (Mus musculus [9]): 40%; remaining at 1 h [13]: 94%; Activity [10]: 80%; remaining at 1 h, 4 µM [11]: 71%; Activity (Mus musculus [12]): Toxic
Cc1cc2cc(O)c(O)cc2c(O)c1-c1c(C)cc2cc(O)c(O)cc2c1O	> 24.5 µM	inactive		> 10 µM	13.4 µM	> 10 µM	Activity (Mus musculus [15]): inactive; Activity (Mus musculus [12]): Non-toxic
Cc1cc2c(C(=O)NCC3CCCCC3)c(O)c(O)cc2c(O)c1-c1c(C)cc2c(C(=O)NCC3CCCCC3)c(O)c(O)cc2c1O	4.9 µM	Active	0.9 µM	0.41 µM	4.8 µM	3.7 µM	Stability [7]: Stable; logPe [8]: -6.67 log cm/s; remaining at 1 h [13]: 89%; Activity [10]: 80%; remaining at 1 h, 4 µM [11]: 90%; Activity (BP3 [5]): Dose-dependent effect; Activity (Mus musculus [12]): Toxic
Cc1cc2c(C(=O)NCC3CC3)c(O)c(O)cc2c(O)c1-c1c(C)cc2c(C(=O)NCC3CC3)c(O)c(O)cc2c1O	> 10 µM	Active					
Cc1cc2c(Cc3ccccc3)c(O)c(O)cc2c(O)c1-c1c(C)cc2c(Cc3ccccc3)c(O)c(O)cc2c1O	3.2 µM	Active		1.2 µM	1.28 µM	8.3 µM	
CCC(NC(=O)c1c(O)c(O)cc2c(O)c(-c3c(C)cc4c(C(=O)NC(CC)c5ccccc5)c(O)c(O)cc4c3O)c(C)cc12)c1ccccc1 (centres undefined)	4.2 µM	Active		1.5 µM			
Cc1cc2c(C(=O)Nc3cccc(C(F)(F)F)c3)c(O)c(O)cc2c(O)c1-c1c(C)cc2c(C(=O)Nc3cccc(C(F)(F)F)c3)c(O)c(O)cc2c1O	12.6 µM	Active		16.7 µM	28.7 µM	12.2 µM	Activity (BP3 [5]): Dose-dependent effect
Cc1cc2c(C(=O)NCc3cccc(Cl)c3)c(O)c(O)cc2c(O)c1-c1c(C)cc2c(C(=O)NCc3cccc(Cl)c3)c(O)c(O)cc2c1O	7.3 µM	Active		3.3 µM	5.2 µM	8.3 µM	Activity (BP3 [5]): Dose-dependent effect
Cc1cc2c(CC(C)C)c(O)c(O)cc2c(O)c1-c1c(C)cc2c(CC(C)C)c(O)c(O)cc2c1O		Active					
Cc1cc2c(C(=O)NCc3ccccc3)c(O)c(O)cc2c(O)c1-c1c(C)cc2c(C(=O)NCc3ccccc3)c(O)c(O)cc2c1O	9.3 µM	Active		4.6 µM	3.6 µM	13.7 µM	
CN(C)CC[C@H](CSc1ccccc1)Nc1ccc(S(=O)(=O)NC(=O)c2ccc(N3CCN(Cc4ccccc4-c4ccc(Cl)cc4)CC3)cc2)cc1[N+](=O)[O-]							Activity (BP3 [16]): inactive
Cc1cc2c(C(=O)Nc3ccc(Oc4ccccc4)cc3)c(O)c(O)cc2c(O)c1-c1c(C)cc2c(C(=O)Nc3ccc(Oc4ccccc4)cc3)c(O)c(O)cc2c1O	10.8 µM	Active		10.1 µM	17 µM	8.5 µM	
Cc1cc2c(C(=O)NC3CCCC3)c(O)c(O)cc2c(O)c1-c1c(C)cc2c(C(=O)NC3CCCC3)c(O)c(O)cc2c1O	13.7 µM	Active		8.5 µM	8 µM	12.2 µM	
Cc1cc2c(CC3CCCC3)c(O)c(O)cc2c(O)c1-c1c(C)cc2c(CC3CCCC3)c(O)c(O)cc2c1O	4.5 µM	Active		1.8 µM	10.9 µM	11.2 µM	logPe [8]: -6.27 log cm/s; remaining at 1 h [13]: 81%; remaining at 1 h, 4 µM [11]: 75%; Activity (Mus musculus [12]): Non-toxic; Activity (Mus musculus [14]): Non-toxic
Cc1cc2c(CCC(C)C)c(O)c(O)cc2c(O)c1-c1c(C)cc2c(CCC(C)C)c(O)c(O)cc2c1O		Active					
Cc1cc2c(C(=O)Nc3ccccc3)c(O)c(O)cc2c(O)c1-c1c(C)cc2c(C(=O)Nc3ccccc3)c(O)c(O)cc2c1O		Active		3.5 µM	8 µM		
Cc1cccc(CCNC(=O)c2c(O)c(O)cc3c(O)c(-c4c(C)cc5c(C(=O)NCCc6cccc(C)c6)c(O)c(O)cc5c4O)c(C)cc23)c1	5.6 µM	Active		0.7 µM			
Cc1cc2c(C(=O)NCCc3ccccc3)c(O)c(O)cc2c(O)c1-c1c(C)cc2c(C(=O)NCCc3ccccc3)c(O)c(O)cc2c1O		Active					logPe [8]: -6.49 log cm/s; remaining at 1 h [13]: 63%; remaining at 1 h, 4 µM [11]: 60%
Cc1cccc(CNC(=O)c2c(O)c(O)cc3c(O)c(-c4c(C)cc5c(C(=O)NCc6cccc(C)c6)c(O)c(O)cc5c4O)c(C)cc23)c1	4.8 µM	Active		2.9 µM	3.1 µM	10.2 µM	Activity (BP3 [5]): Dose-dependent effect
